Experimental data as given in ChEMBL document CHEMBL4270555, “Synthesis and biological evaluation of magnolol derivatives as melatonergic receptor agonists with potential use in depression” (Eur J Med Chem, 2018).
Active and inactive are the calls of the source. The calls are words filed in the database; no cut-off is given here.

Assays:
[1] = tested on: Mus musculus; assay: Increase in norepinephrine level in Kunming mouse thalamus at 40 mg/kg, po treated for 7 days by HPLC-ECD analysis; assay type: functional, organism-based
In short: (§1)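 Male Kunming mice (18–20 g) given vehicle or 40 mg/kg for 7 days, then killed by cervical dislocation. Frontal cortex, hippocampus, striatum, hypothalamus and thalamus dissected on ice, homogenized in ice-cold 0.2 M perchloric acid with 0.1 mM EDTA, centrifuged 15,000 rpm, 20 min, 4 °C. Supernatant analysed by HPLC-ECD at +0.50 V; phosphate/octanesulfonate mobile phase pH 3.0 with 12% methanol. Levels in ng/g, mean ± SEM.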

[2] = Drug metabolism in Sprague-Dawley rat plasma assessed as (2S,3R,4S,5S,6R)-2-(5,5'-diallyl-2'-methoxybiphenyl-2-yloxy)-6-(hydroxymethyl)tetrahydro-2H-pyran-3,4,5-triol formation at 100 mg/kg, po by UPLC-IT-TOF-MS analysis; assay type: ADME, organism-based; conditions: in vivo
In short: (§2)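 Rats (n = 6) housed in metabolic cages received 100.0 mg/kg orally; controls received 0.5% CMC-Na. Plasma, urine and faeces were collected and analyzed by LC-IT-TOF-MS on a C18 column at 30 °C. Gradient 5–100% acetonitrile with 0.05% formic acid over 18 min at 0.2 mL/min; positive and negative ion MS/MS.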

[3] = tested on: Mus musculus; assay: Increase in 4-hydroxy-3-methoxyphenylacetic acid level in Kunming mouse hypothalamus at 40 mg/kg, po treated for 7 days by HPLC-ECD analysis; assay type: functional, organism-based; in short: as §1
[4] = tested on: Rattus norvegicus; assay: Toxicity in Sprague-Dawley rat assessed as change in breathing rate at 2000 mg/kg, po measured continuously for first 4 hrs followed by measured every hour for next 24 hrs and at 6 hrs intervals for following 48 hrs post dose; assay type: organism-based; conditions: in vivo
In short: (§3)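 Followed OECD 425 in adult SD rats (180–220 g), three groups of six. Vehicle control received 0.5% CMC-Na orally; separate male and female groups received 2000 mg/kg orally. Endpoints observed: behaviour, breathing, cutaneous effects, sensory nervous system responses, gastrointestinal effects and deaths.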

[5] = tested on: Mus musculus; assay: Increase in norepinephrine level in Kunming mouse striatum at 40 mg/kg, po treated for 7 days by HPLC-ECD analysis; assay type: functional, organism-based; in short: as §1
[6] = biological target: T1, Melatonin receptor type 1B (Homo sapiens) (UniProt P49286); assay: Agonist activity at human MT2 receptor expressed in HEK293 cells at 1 mM after 24 hrs by Fluo-8 dye-based calcium assay relative to control; assay type: functional, cell-based
T1 sequence (whole entry): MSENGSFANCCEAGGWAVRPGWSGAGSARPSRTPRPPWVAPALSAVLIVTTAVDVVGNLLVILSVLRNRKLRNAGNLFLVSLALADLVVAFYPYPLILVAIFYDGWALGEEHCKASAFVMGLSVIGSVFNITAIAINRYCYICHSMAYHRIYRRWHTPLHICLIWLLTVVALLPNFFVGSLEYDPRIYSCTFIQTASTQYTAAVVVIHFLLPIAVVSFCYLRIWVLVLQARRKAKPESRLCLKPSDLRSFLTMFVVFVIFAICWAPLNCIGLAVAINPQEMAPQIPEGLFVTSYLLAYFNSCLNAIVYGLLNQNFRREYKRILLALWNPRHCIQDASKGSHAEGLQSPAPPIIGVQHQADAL
In short: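 Fluo-8 calcium assay in HEK293 cells stably expressing human MT1 or MT2, seeded 4×10^4/well and incubated 24 h. Compounds tested at 1.00 mM, agomelatine positive control at 3.33 µM; fluorescence at ex 485/em 525 nm. Agonism expressed as mean ± SD, n = 3.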

[7] = Toxicity in po dosed Sprague-Dawley rat measured continuously for first 4 hrs followed by measured every hour for next 24 hrs and at 6 hrs intervals for following 48 hrs post dose; assay type: organism-based; conditions: in vivo; in short: as §3
[8] = Drug metabolism in Sprague-Dawley rat plasma assessed as (2S,3S,4S,5R,6S)-6-(5,5'-diallyl-2'-methoxybiphenyl-2-yloxy)-3,4,5-trihydroxytetrahydro-2H-pyran-2-carboxylic acid formation at 100 mg/kg, po by UPLC-IT-TOF-MS analysis; assay type: ADME, organism-based; conditions: in vivo; in short: as §2
[9] = tested on: Mus musculus; assay: Toxicity in Kunming mouse assessed as effect in spontaneous locomotor activity by measuring total number of line crosses at 10 to 40 mg/kg, po by open field test; assay type: organism-based; conditions: in vivo
In short: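 Male Kunming mice, 18–20 g, group-housed at 22 ± 2 °C on 12 h light/dark, given oral doses of 10, 20 or 40 mg/kg before behavioural testing. Each animal placed in the centre of a black open-field box (24 × 24 × 40 cm) for 30 s adaptation, then explored freely for 6 min. Line crossings and distance recorded. Mean ± SEM, n = 10.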

[10] = tested on: Rattus norvegicus; assay: Toxicity in Sprague-Dawley rat assessed as death at 2000 mg/kg, po measured continuously for first 4 hrs followed by measured every hour for next 24 hrs and at 6 hrs intervals for following 48 hrs post dose; assay type: organism-based; conditions: in vivo; in short: as §3
[11] = Drug metabolism in Sprague-Dawley rat feces assessed as (2S,3S,4S,5R,6S)-3,4,5-trihydroxy-6-(5-(1-hydroxyallyl)-5'-(2-hydroxypropyl)-2'-methoxybiphenyl-2-yloxy)tetrahydro-2H-pyran-2-carboxylic acid formation at 100 mg/kg, po by UPLC-IT-TOF-MS analysis; assay type: ADME, organism-based; conditions: in vivo; in short: as §2
[12] = Drug metabolism in Sprague-Dawley rat urine assessed as 5'-(1-hydroxyallyl)-5-(1-hydroxypropyl)-2'-((2S,3R,4S,5S,6R)-3,4,5-trihydroxy-6-(hydroxymethyl)tetrahydro-2H-pyran-2-yloxy)biphenyl-2-yl hydrogen sulfate formation at 100 mg/kg, po by UPLC-IT-TOF-MS analysis; assay type: ADME, organism-based; conditions: in vivo
In short: (§4)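 Male/unspecified SD rats (n = 6) housed individually in metabolic cages, dosed orally at 100.0 mg/kg; controls given 0.5% CMC-Na orally. Plasma, urine and faeces collected. LC-IT-TOF-MS on C18 column at 30 °C, formic acid (0.05%) water/acetonitrile gradient 5–100% B over 18 min, 0.2 mL/min; positive and negative ion modes with automatic MS/MS.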

[13] = Drug metabolism in Sprague-Dawley rat urine assessed as (2S,3R,4S,5S,6R)-2-(5,5'-diallyl-2'-methoxybiphenyl-2-yloxy)-6-(hydroxymethyl)tetrahydro-2H-pyran-3,4,5-triol formation at 100 mg/kg, po by UPLC-IT-TOF-MS analysis; assay type: ADME, organism-based; conditions: in vivo; in short: as §4
[14] = Drug metabolism in Sprague-Dawley rat plasma assessed as 5'-(1-hydroxyallyl)-5-propyl-2'-((2S,3R,4S,5S,6R)-3,4,5-trihydroxy-6-(hydroxymethyl)tetrahydro-2H-pyran-2-yloxy)biphenyl-2-yl hydrogen sulfate formation at 100 mg/kg, po by UPLC-IT-TOF-MS analysis; assay type: ADME, organism-based; conditions: in vivo; in short: as §2
[15] = tested on: Mus musculus; assay: Effect on 5-hydroxytryptamine level in Kunming mouse hippocampus at 40 mg/kg, po treated for 7 days by HPLC-ECD analysis; assay type: functional, organism-based; in short: as §1
[16] = Drug level in Sprague-Dawley rat feces at 100 mg/kg, po by UPLC-IT-TOF-MS analysis; assay type: ADME, organism-based; conditions: in vivo; in short: as §2
[17] = tested on: Mus musculus; assay: Increase in ratio of 5-hydroxyindole-3-acetic acid to 5-hydroxytryptamine level in Kunming mouse frontal cortex at 40 mg/kg, po treated for 7 days by HPLC-ECD analysis; assay type: functional, organism-based; in short: as §1

C=CCc1ccc(O)c(-c2cc(CC=C)ccc2O[C@@H]2O[C@H](CO)[C@@H](O)[C@H](O)[C@H]2O)c1
Activity [1]: Active
Drug metabolism [2]: Metabolite_Detected
Activity [3]: Active
Activity [4]: Non-Toxic
Activity [5]: Active
Activity [6]: 151%
LD50 at 76 h [7]: > 2000 mg/kg
Drug metabolism [8]: Metabolite_Notdetected
Activity [9]: Non-Toxic
Activity [10]: Non-Toxic
Drug metabolism [11]: Metabolite_Notdetected
Drug metabolism [12]: Metabolite_Detected
Drug metabolism [13]: Metabolite_Detected
Drug metabolism [14]: Metabolite_Notdetected
Activity [15]: inactive
Drug uptake [16]: Not Active
Activity [17]: Active
